Measured values reported in ChEMBL document CHEMBL4689842, “EUbOPEN Chemogenomics Library wave 1” (2021).

Experiments:
Type in all cases: toxicity, cell-based
[1] = system: Fibroblast; assay: Multiplex assay against human fibroblast
In short: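 Values for tubulin, mitochondrial-mass and membrane-permeability phenotypes are per cents of cells with healthy nuclei. These cells were identified by CellPathfinder machine-learning gating of live cells that had been stained at seeding with Hoechst33342, BioTracker Green Microtubule Cytoskeleton Dye, MitoTracker Red and Annexin V Alexa Fluor 680 and imaged on a CQ1 microscope at 37°C and 5% CO2 after compound addition. The gating first set Hoechst high-intensity objects apart from normal cells, then split normal cells into healthy, pyknosed or fragmented nuclei, and pyknosed cells into mitotic or apoptotic.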

[2] = system: HEK-293T; assay: Incucyte cell viability with HEK293T; details: human, 10 µM, compound concentration 10 uM; further: filed as whole numbers so only -1 and 0 and 1 occur
[3] = system: Fibroblast; assay: Incucyte cell viability with human fibroblast; details: 10 µM, compound concentration 10 uM; further: filed as whole numbers so only -1 and 0 and 1 occur
[4] = system: U2OS; assay: Incucyte cell viability with U2OS; details: human, 10 µM, compound concentration 10 uM; further: filed as whole numbers so only -1 and 0 and 1 occur
[5] = 12 h, 1 µM, compound concentration 1 uM, replicate 1
[6] = 12 h, 1 µM, compound concentration 1 uM, replicate 2
[7] = 12 h, 10 µM, compound concentration 10 uM, replicate 1
[8] = 12 h, 10 µM, compound concentration 10 uM, replicate 2
[9] = 24 h, 1 µM, compound concentration 1 uM, replicate 1
[10] = 24 h, 1 µM, compound concentration 1 uM, replicate 2
[11] = 24 h, 10 µM, compound concentration 10 uM, replicate 1
[12] = 24 h, 10 µM, compound concentration 10 uM, replicate 2
[13] = 48 h, 1 µM, compound concentration 1 uM, replicate 1
[14] = 48 h, 1 µM, compound concentration 1 uM, replicate 2
[15] = 48 h, 10 µM, compound concentration 10 uM, replicate 1
[16] = 48 h, 10 µM, compound concentration 10 uM, replicate 2
[17] = 0 h, replicate number 2, timepoint 0 hours
[18] = 6 h, replicate number 1, timepoint 6 hours
[19] = 12 h, replicate number 1, timepoint 12 hours
[20] = 18 h, replicate number 1, timepoint 18 hours
[21] = 24 h, replicate number 1, timepoint 24 hours

CC(=O)c1cc(-c2cc(C(=O)NC3CC3)ccc2C)c2ncccn12
Population Apoptotic (%) [1, 5]: 68% | Population Fragmented Nuclei (%) [1, 5]: 28% | Population Healthy Nuclei (%) [1, 5]: 35% | Population Hoechst High Intensity Objects (%) [1, 5]: 16% | Population Membrane Permeable-Phenotype (%) [1, 5]: 42% | Population Mitochondria Different-Phenotype (%) [1, 5]: 3% | Population Mitotic Cells (%) [1, 5]: 31% | Population Normal (%) [1, 5]: 83% | Population Pyknosed Nuclei (%) [1, 5]: 36% | Population Tubulin-Different-Phenotype (%) [1, 5]: 42% | Total Cell Count [1, 5]: 96 | Population Apoptotic (%) [1, 6]: 66% | Population Fragmented Nuclei (%) [1, 6]: 8% | Population Healthy Nuclei (%) [1, 6]: 85% | Population Hoechst High Intensity Objects (%) [1, 6]: 7% | Population Membrane Permeable-Phenotype (%) [1, 6]: 2% | Population Mitochondria Different-Phenotype (%) [1, 6]: 7% | Population Mitotic Cells (%) [1, 6]: 33% | Population Normal (%) [1, 6]: 92% | Population Pyknosed Nuclei (%) [1, 6]: 6% | Population Tubulin-Different-Phenotype (%) [1, 6]: 19% | Total Cell Count [1, 6]: 73 | Population Apoptotic (%) [1, 7]: 60% | Population Fragmented Nuclei (%) [1, 7]: 20% | Population Healthy Nuclei (%) [1, 7]: 40% | Population Hoechst High Intensity Objects (%) [1, 7]: 25% | Population Membrane Permeable-Phenotype (%) [1, 7]: 30% | Population Mitochondria Different-Phenotype (%) [1, 7]: 23% | Population Mitotic Cells (%) [1, 7]: 39% | Population Normal (%) [1, 7]: 75% | Population Pyknosed Nuclei (%) [1, 7]: 39% | Population Tubulin-Different-Phenotype (%) [1, 7]: 50% | Total Cell Count [1, 7]: 140 | Population Fragmented Nuclei (%) [1, 8]: 11% | Population Healthy Nuclei (%) [1, 8]: 84% | Population Hoechst High Intensity Objects (%) [1, 8]: 4% | Population Membrane Permeable-Phenotype (%) [1, 8]: 3% | Population Mitochondria Different-Phenotype (%) [1, 8]: 8% | Population Mitotic Cells (%) [1, 8]: 40% | Population Normal (%) [1, 8]: 95% | Population Pyknosed Nuclei (%) [1, 8]: 5% | Population Tubulin-Different-Phenotype (%) [1, 8]: 17% | Total Cell Count [1, 8]: 52 | Population Apoptotic (%) [1, 9]: 66% | Population Fragmented Nuclei (%) [1, 9]: 25% | Population Healthy Nuclei (%) [1, 9]: 45% | Population Hoechst High Intensity Objects (%) [1, 9]: 15% | Population Membrane Permeable-Phenotype (%) [1, 9]: 51% | Population Mitochondria Different-Phenotype (%) [1, 9]: 7% | Population Mitotic Cells (%) [1, 9]: 33% | Population Normal (%) [1, 9]: 84% | Population Pyknosed Nuclei (%) [1, 9]: 29% | Population Tubulin-Different-Phenotype (%) [1, 9]: 43% | Total Cell Count [1, 9]: 108 | Population Apoptotic (%) [1, 10]: 0% | Population Fragmented Nuclei (%) [1, 10]: 3% | Population Healthy Nuclei (%) [1, 10]: 91% | Population Hoechst High Intensity Objects (%) [1, 10]: 4% | Population Membrane Permeable-Phenotype (%) [1, 10]: 3% | Population Mitochondria Different-Phenotype (%) [1, 10]: 9% | Population Mitotic Cells (%) [1, 10]: 100% | Population Normal (%) [1, 10]: 95% | Population Pyknosed Nuclei (%) [1, 10]: 5% | Population Tubulin-Different-Phenotype (%) [1, 10]: 12% | Total Cell Count [1, 10]: 70 | Population Apoptotic (%) [1, 11]: 57% | Population Fragmented Nuclei (%) [1, 11]: 21% | Population Healthy Nuclei (%) [1, 11]: 47% | Population Hoechst High Intensity Objects (%) [1, 11]: 15% | Population Membrane Permeable-Phenotype (%) [1, 11]: 24% | Population Mitochondria Different-Phenotype (%) [1, 11]: 9% | Population Mitotic Cells (%) [1, 11]: 42% | Population Normal (%) [1, 11]: 84% | Population Pyknosed Nuclei (%) [1, 11]: 31% | Population Tubulin-Different-Phenotype (%) [1, 11]: 65% | Total Cell Count [1, 11]: 151 | Population Apoptotic (%) [1, 12]: 48% | Population Fragmented Nuclei (%) [1, 12]: 11% | Population Healthy Nuclei (%) [1, 12]: 63% | Population Hoechst High Intensity Objects (%) [1, 12]: 2% | Population Membrane Permeable-Phenotype (%) [1, 12]: 8% | Population Mitochondria Different-Phenotype (%) [1, 12]: 12% | Population Mitotic Cells (%) [1, 12]: 51% | Population Normal (%) [1, 12]: 97% | Population Pyknosed Nuclei (%) [1, 12]: 24% | Population Tubulin-Different-Phenotype (%) [1, 12]: 18% | Total Cell Count [1, 12]: 62 | Population Apoptotic (%) [1, 13]: 42% | Population Fragmented Nuclei (%) [1, 13]: 40% | Population Healthy Nuclei (%) [1, 13]: 46% | Population Hoechst High Intensity Objects (%) [1, 13]: 10% | Population Membrane Permeable-Phenotype (%) [1, 13]: 34% | Population Mitochondria Different-Phenotype (%) [1, 13]: 2% | Population Mitotic Cells (%) [1, 13]: 57% | Population Normal (%) [1, 13]: 89% | Population Pyknosed Nuclei (%) [1, 13]: 13% | Population Tubulin-Different-Phenotype (%) [1, 13]: 20% | Total Cell Count [1, 13]: 119 | Population Apoptotic (%) [1, 14]: 33% | Population Fragmented Nuclei (%) [1, 14]: 30% | Population Healthy Nuclei (%) [1, 14]: 66% | Population Hoechst High Intensity Objects (%) [1, 14]: 7% | Population Membrane Permeable-Phenotype (%) [1, 14]: 12% | Population Mitochondria Different-Phenotype (%) [1, 14]: 1% | Population Mitotic Cells (%) [1, 14]: 66% | Population Normal (%) [1, 14]: 92% | Population Pyknosed Nuclei (%) [1, 14]: 3% | Population Tubulin-Different-Phenotype (%) [1, 14]: 32% | Total Cell Count [1, 14]: 101 | Population Apoptotic (%) [1, 15]: 52% | Population Fragmented Nuclei (%) [1, 15]: 30% | Population Healthy Nuclei (%) [1, 15]: 51% | Population Hoechst High Intensity Objects (%) [1, 15]: 17% | Population Membrane Permeable-Phenotype (%) [1, 15]: 27% | Population Mitochondria Different-Phenotype (%) [1, 15]: 6% | Population Mitotic Cells (%) [1, 15]: 47% | Population Normal (%) [1, 15]: 82% | Population Pyknosed Nuclei (%) [1, 15]: 17% | Population Tubulin-Different-Phenotype (%) [1, 15]: 45% | Total Cell Count [1, 15]: 145 | Population Apoptotic (%) [1, 16]: 75% | Population Fragmented Nuclei (%) [1, 16]: 26% | Population Healthy Nuclei (%) [1, 16]: 69% | Population Hoechst High Intensity Objects (%) [1, 16]: 9% | Population Membrane Permeable-Phenotype (%) [1, 16]: 16% | Population Mitochondria Different-Phenotype (%) [1, 16]: 8% | Population Mitotic Cells (%) [1, 16]: 25% | Population Normal (%) [1, 16]: 90% | Population Pyknosed Nuclei (%) [1, 16]: 4% | Population Tubulin-Different-Phenotype (%) [1, 16]: 35% | Total Cell Count [1, 16]: 107 | Growth Rate [2, 17]: 1 | Growth Rate [2, 18]: 0 | Growth Rate [2, 19]: 0 | Growth Rate [2, 20]: 0 | Growth Rate [2, 21]: 0 | Growth Rate [3, 17]: 1 | Growth Rate [3, 18]: 0 | Growth Rate [3, 19]: 0 | Growth Rate [3, 20]: 0 | Growth Rate [3, 21]: 0 | Growth Rate ([4]; 0 h, replicate number 1, timepoint 0 hours): 0 | Growth Rate [4, 18]: 0 | Growth Rate [4, 19]: 0 | Growth Rate [4, 20]: 0 | Growth Rate [4, 21]: 0
